In brackets after ≈: the same amount, converted by molar mass. Activity calls are given as the source filed them. No cut-off for these calls is given here.
Legend:
Human alphaherpesvirus 1 [1] = assay: Antiviral activity against ACV-resistant Herpes simplex virus 1 AR-29 infected in African green monkey Vero cells assessed as suppression of viral replication by measuring reduction in ICP4 production at 12.5 ug/ml measured after 24 hrs by immunofluorescence assay relative to control; type: functional; set-up: scale not given: the % may be the effect or the level left
Method in brief: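 Vero cells on coverslips, infected with HSV-1 AR-29 and given mangiferin (1.56–12.5 μg/mL) at 0 h. At 24 h they are acetone-fixed (−20 °C, 20 min) and blocked with 2% skim milk. Stained with mouse anti-ICP4 and FITC anti-mouse IgG. 100 cells per coverslip are scored by fluorescence microscopy, inhibition relative to infected untreated cells. Duplicate experiments.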

[2] = Selectivity index, ratio of CC50 for African green monkey Vero cells to IC50 for Herpes simplex virus 1 AR-29 infected in African green monkey Vero cells; type: toxicity; settings: read-out: Ratio CC50/IC50
Method in brief: (§1)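 SI = CC50 (Vero, MTT, 72 h) / IC50 from plaque reduction with mangiferin added at infection (0 h) against HSV-1 AR-29 or KOS; IC50 by linear regression of viral inhibition curves.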

Human alphaherpesvirus 1 [3] = assay: Virucidal activity against ACV-resistant Herpes simplex virus 1 AR-29 infected in African green monkey Vero cells assessed as inhibition of viral inhibition at 3.12 to 25 ug/mL measured after 1 hr by plaque reduction assay; type: functional, organism-based
Method in brief: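 HSV-1 AR-29 suspension is incubated with mangiferin (3.12–25 μg/mL) for 1 h at 37 °C, then titrated by plaque reduction on Vero cells. Agarose/MgCl2 overlay, 72 h, crystal violet stain. %VI is taken against virus control. Triplicate independent experiments.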

[4] = Selectivity index, ratio of CC50 for African green monkey Vero cells to IC50 for Herpes simplex virus 1 KOS infected in African green monkey Vero cells; type: toxicity; settings: read-out: Ratio CC50/IC50; method in brief: as §1
Human alphaherpesvirus 1 [5] = assay: Antiviral activity against ACV-resistant Herpes simplex virus 1 AR-29 infected in African green monkey Vero cells assessed as inhibition of viral infection at 3.12 ug/ml measured after 72 hrs by crystal violet staining based plaque reduction assay relative to control; type: functional; settings: Human alphaherpesvirus 1, AR-29, Vero
Method in brief: (§2)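 Plaque reduction in Vero cells. Mangiferin at 3.12, 6.25, 12.5 or 25 μg/mL is added at infection (0 h) with HSV-1 (10^5 PFU/mL). Agarose overlay with 25 mM MgCl2, 72 h at 37 °C/5% CO2, 20% formaldehyde fix, 0.5% crystal violet stain. %VI is taken against virus control. IC50 comes from linear regression of inhibition curves. Triplicate independent experiments.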

Human alphaherpesvirus 1 [6] = assay: Antiviral activity against ACV-resistant Herpes simplex virus 1 AR-29 infected in female Balb/c mouse assessed as reduction in skin lesion at 0.7% w/w applied topically 5 times a day at 3 hrs interval for 10 days; type: functional, organism-based
Method in brief: (§3)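 Balb/c mice, 5 weeks old, six per group. Right mid-flank depilated under i.p. anaesthesia, needle-scarified 24 h later and inoculated with 70 μL HSV-1 AR-29 (10^5 PFU/mL). Topical 0.7% w/w O/W emulsion or ACV cream (50 mg/g) starts 4 h post-infection, 5 times daily for 10 days. Lesions are scored daily.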

Human alphaherpesvirus 1 [7] = assay: Antiviral activity against ACV-sensitive Herpes simplex virus 1 KOS infected in African green monkey Vero cells assessed as inhibition of viral infection measured after 72 hrs by crystal violet staining based plaque reduction assay; type: functional, organism-based; settings: Human alphaherpesvirus 1, strain KOS; method in brief: as §2
Human alphaherpesvirus 1 [8] = assay: Antiviral activity against ACV-sensitive Herpes simplex virus 1 KOS infected in African green monkey Vero cells assessed as inhibition of viral adsorption at 3.12 ug/mL preincubated for 30 mins and measured after 1 hr by plaque reduction assay relative to control; type: functional; settings: Human alphaherpesvirus 1, strain KOS
Method in brief: (§4)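 Vero cells pre-chilled 30 min at 4 °C, then given mangiferin (3.12–25 μg/mL) together with HSV-1 KOS (10^5 PFU/mL); 1 h adsorption at 4 °C, then plaque reduction: agarose/DMEM overlay with 25 mM MgCl2, 72 h at 37 °C, formaldehyde fixation, crystal violet stain. %VI = 1 − PFU treated/PFU virus control; triplicate independent experiments.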

Human alphaherpesvirus 1 [9] = assay: Antiviral activity against ACV-sensitive Herpes simplex virus 1 KOS infected in male Balb/c mouse assessed as reduction in vesicles at 0.7% w/w applied topically 5 times a day at 3 hrs interval for 10 days measured on day 2 post infection; type: functional, organism-based; settings: strain KOS
Method in brief: (§5)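 Balb/c mice (5 weeks, 22–27 g; six per group, sexes tested separately) had the right mid-flank depilated under i.p. anaesthesia and needle-scarified 24 h later. They were inoculated with 70 μL HSV-1 KOS (10^5 PFU/mL). From 4 h post-infection, O/W emulsion with 0.7% w/w mangiferin or ACV cream (50 mg/g) was applied topically 5 times daily for 10 days. Lesions were scored daily.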

Human alphaherpesvirus 1 [10] = assay: Antiviral activity against ACV-sensitive Herpes simplex virus 1 KOS infected in male Balb/c mouse assessed as reduction in ulcerated lesion at 0.7% w/w applied topically 5 times a day at 3 hrs interval for 10 days measured on day 5 post infection; type: functional, organism-based; settings: strain KOS; method in brief: as §5
Human alphaherpesvirus 1 [11] = assay: Antiviral activity against ACV-sensitive Herpes simplex virus 1 KOS infected in female Balb/c mouse assessed as change in epidermis thickness at 0.7% w/w applied topically 5 times a day at 3 hrs interval for 10 days measured on day 10 post infection by H and E staining based histological analysis; settings: strain KOS
Human alphaherpesvirus 1 [12] = assay: Antiviral activity against ACV-sensitive Herpes simplex virus 1 KOS infected in African green monkey Vero cells assessed as inhibition of viral adsorption at 25 ug/mL preincubated for 30 mins and measured after 1 hr by plaque reduction assay; type: functional, organism-based; settings: strain KOS; method in brief: as §4
Human alphaherpesvirus 1 [13] = assay: Antiviral activity against ACV-sensitive Herpes simplex virus 1 KOS infected in African green monkey Vero cells assessed as inhibition of viral infection at 25 ug/ml measured after 72 hrs by crystal violet staining based plaque reduction assay relative to control; type: functional; settings: Human alphaherpesvirus 1, strain KOS; method in brief: as §2
Human alphaherpesvirus 1 [14] = assay: Antiviral activity against ACV-resistant Herpes simplex virus 1 AR-29 infected in male Balb/c mouse assessed as change in dermis thickness at 0.7% w/w applied topically 5 times a day at 3 hrs interval for 10 days measured on day 10 post infection by H and E staining based histological analysis; type: functional, organism-based
[15] = Cytotoxicity against African green monkey Vero cells assessed as reduction in cell viability incubated for 72 hrs by MTT assay; type: cell-based; settings: chlorocebus sabaeus
Method in brief: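 Vero cells exposed to mangiferin 31.25–500 μg/mL for 72 h at 37 °C, 5% CO2. Viability read by MTT as At/Ac × 100 versus untreated cells; CC50 from linear regression.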

Human alphaherpesvirus 1 [16] = assay: Antiviral activity against ACV-resistant Herpes simplex virus 1 AR-29 infected in male Balb/c mouse assessed as reduction in ulcerated lesion at 0.7% w/w applied topically 5 times a day at 3 hrs interval for 10 days measured on day 5 post infection; type: functional, organism-based; method in brief: as §3
Human alphaherpesvirus 1 [17] = assay: Antiviral activity against ACV-sensitive Herpes simplex virus 1 KOS infected in male Balb/c mouse assessed as change in epidermis thickness at 0.7% w/w applied topically 5 times a day at 3 hrs interval for 10 days measured on day 10 post infection by H and E staining based histological analysis; settings: strain KOS
Human alphaherpesvirus 1 [18] = assay: Antiviral activity against ACV-sensitive Herpes simplex virus 1 KOS infected in male Balb/c mouse assessed as change in dermis thickness at 0.7% w/w applied topically 5 times a day at 3 hrs interval for 10 days measured on day 10 post infection by H and E staining based histological analysis; settings: strain KOS

In the case of `O=c1c2cc(O)c(O)cc2oc2cc(O)c([C@@H]3O[C@H](CO)[C@@H](O)[C@H](O)[C@H]3O)c(O)c12` [MANGIFERIN], the Activity (Human alphaherpesvirus 1 [1]) is reported as 54.1%, the selectivity ratio [2] is reported as over 172 and the inhibition (Human alphaherpesvirus 1 [3]) is reported as “Active”. For the same compound, the selectivity ratio [4] was over 143, the inhibition at 3.12 µg/mL (Human alphaherpesvirus 1 [5]) was 57.6% and the Activity (Human alphaherpesvirus 1 [6]) was “Active”. For the same compound, the IC50 (Human alphaherpesvirus 1 [7]) was 3.5 µg/mL (≈ 8.29 µM), the inhibition at 3.12 µg/mL (Human alphaherpesvirus 1 [8]) was 29.2% and the Activity (Human alphaherpesvirus 1 [9]) was “inactive”. For the same compound, the Activity (Human alphaherpesvirus 1 [10]) was “inactive”, the Activity (Human alphaherpesvirus 1 [11]) was “inactive” and the inhibition (Human alphaherpesvirus 1 [12]) was “Active”. The inhibition at 25 µg/mL (Human alphaherpesvirus 1 [13]) was 100%, the Activity (Human alphaherpesvirus 1 [14]) was “inactive” and the CC50 at 72 h [15] was over 500 µg/mL. The Activity (Human alphaherpesvirus 1 [16]) was “Active”, the Activity (Human alphaherpesvirus 1 [17]) was “inactive” and the Activity (Human alphaherpesvirus 1 [18]) was “inactive”.

Source: ChEMBL document CHEMBL4610063, “Mangiferin: A promising natural xanthone from Mangifera indica for the control of acyclovir - resistant herpes simplex virus 1 infection” (Bioorg Med Chem, 2020)
